Assay results published in ChEMBL document CHEMBL4613282, “Novel N-Substituted Benzomorphan-Based Compounds: From MOR-Agonist/DOR-Antagonist to Biased/Unbiased MOR Agonists” (ACS Med Chem Lett, 2020).
Calls of active or inactive are those of the source. The rule behind the calls is not given here.

Legend:
[1] = biological target: Mu-type opioid receptor (Rattus norvegicus, UniProt P33535); experiment: Displacement of [3H]-DAMGO from MOR in rat brain membranes incubated for 45 mins by liquid scintillation counting; assay type: cell membranes, Membrane
Procedure, shortened: (§1)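 Ki as mean ± SEM of three separate experiments, each run in duplicate.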

[2] = biological target: Delta-type opioid receptor (Rattus norvegicus, UniProt P33533); experiment: Displacement of [3H]DPDPE from DOR in rat brain membranes incubated for 45 mins by liquid scintillation counting; assay type: cell membranes, Membrane; procedure, shortened: as §1
[3] = biological target: Kappa-type opioid receptor (Cavia porcellus, UniProt P41144); experiment: Displacement of [3H]-U69,593 from KOR in guinea pig brain membranes incubated for 30 mins by liquid scintillation counting; assay type: cell membranes, Membrane
Procedure, shortened: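 KOR binding measured as [3H]U69,593 displacement. Ki as mean ± SEM of three separate experiments, each run in duplicate.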

[4] = biological target: Mu-type opioid receptor (Homo sapiens) (UniProt P35372); experiment: Agonist activity at EE-tagged MOR (unknown origin) expressed in human HEK293 cells assessed as increase in ERK1/2 phosphorylation at 1 uM after 5 mins by Western blot analysis; assay type: cell-based
Procedure, shortened: (§2)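 Serum-starved HEK293 cells stably expressing MOR exposed to 1 μM compound for 5, 10 or 15 min. Lysates run on 10% SDS-PAGE and immunoblotted for phospho-ERK1,2, with α-tubulin reprobe as loading check. […] Three independent experiments.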

[5] = system: Mus musculus; experiment: Antinociceptive activity in Swiss […] mouse assessed as effect on tail flick latency at 2.5 to 7.5 mg/kg, ip after 90 mins by radiant heat tail-flick method; assay type: functional, organism-based
Procedure, shortened: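 Mouse tail-flick test after 2.5–7.5 mg/kg i.p.; saline-treated group as control. Tail-flick latency (s) followed over 90 min. Mean ± SEM from 6–8 mice.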

[6] = biological target: Mu-type opioid receptor (Homo sapiens) (UniProt P35372); experiment: Agonist activity at EE-tagged MOR (unknown origin) expressed in human HEK293 cells assessed as increase in ERK1/2 phosphorylation at 1 uM after 15 mins by Western blot analysis; assay type: cell-based; procedure, shortened: as §2
[7] = biological target: Mu-type opioid receptor (Homo sapiens) (UniProt P35372); experiment: Agonist activity at EE-tagged MOR (unknown origin) expressed in human HEK293 cells assessed as inhibition of forskolin-induced cAMP accumulation at 10 uM after 30 mins by GloSensor cAMP assay; assay type: functional, cell-based
Procedure, shortened: (§3)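 HEK293 cells stably expressing MOR, stimulated with 50 μM forskolin in the presence of a range of compound concentrations, up to 10–5 M. Read-out is cAMP accumulation as % of maximum. Triplicate determinations in three independent experiments, mean ± SEM.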

[8] = system: Mus musculus; experiment: Antihyperalgesic activity in sc dosed PGE2-induced CD1 mouse model of thermal hyperalgesia at 8 to 16 mg/kg, sc pretreated for 20 mins before PGE2 stimulation and measured after 10 mins by radiant heat […] method; assay type: functional, organism-based
[9] = Toxicity in PGE2-induced CD1 mouse model of thermal hyperalgesia assessed as effect on gastrointestinal transit at 8 to 16 mg/kg, sc dosed 30 mins before charcoal suspension administration and measured after 30 mins (reference value: 30 cm); assay type: organism-based; settings: in vivo, 0.5 h
Procedure, shortened: (§4)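 Run straight after the PGE2 hyperalgesia test, i.e. 30 min after s.c. dosing. Mice received 0.5% charcoal suspension intragastrically. Distance travelled by charcoal along the small intestine measured 30 min after ingestion. Mean ± SEM of 6–7 mice; one-way ANOVA with Bonferroni test versus the saline group.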

[10] = Toxicity in PGE2-induced CD1 mouse model of thermal hyperalgesia assessed as effect on gastrointestinal transit at 4 mg/kg, sc dosed 30 mins before charcoal suspension administration and measured after 30 mins (reference value: 30 cm); assay type: organism-based; settings: in vivo, 0.5 h; procedure, shortened: as §4
[11] = biological target: Mu-type opioid receptor (Homo sapiens) (UniProt P35372); experiment: Biased agonist activity at EE-tagged MOR (unknown origin) expressed in human HEK293 cells assessed as increase in ERK1/2 phosphorylation levels at 1 uM after 15 mins by Western blot analysis; assay type: cell-based; procedure, shortened: as §2
[12] = biological target: Mu-type opioid receptor (Homo sapiens) (UniProt P35372); experiment: Agonist activity at EE-tagged MOR (unknown origin) expressed in human HEK293 cells assessed as inhibition of forskolin-induced cAMP accumulation at 10 uM after 30 mins by GloSensor cAMP assay relative to control; assay type: functional, cell-based; procedure, shortened: as §3
[13] = system: Mus musculus; experiment: Antihyperalgesic activity in sc dosed PGE2-induced CD1 mouse model of thermal hyperalgesia assessed as increase in paw withdrawl latency pretreated with compound for 20 mins before PGE2 stimulation for 10 mins by radiant heat […] method; assay type: functional, organism-based
Procedure, shortened: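 Mice given compound or solvent s.c. 20 min before intraplantar PGE2 or saline. Hindpaw withdrawal latency to radiant heat measured in the injected paw 10 min after the i.pl. injection. Test compounds dosed 8–16 mg/kg; morphine 1–3 mg/kg and LP1 1–4 mg/kg as comparators. One-way ANOVA with Bonferroni test.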

Kappa-type opioid receptor, sequence (P41144 whole entry): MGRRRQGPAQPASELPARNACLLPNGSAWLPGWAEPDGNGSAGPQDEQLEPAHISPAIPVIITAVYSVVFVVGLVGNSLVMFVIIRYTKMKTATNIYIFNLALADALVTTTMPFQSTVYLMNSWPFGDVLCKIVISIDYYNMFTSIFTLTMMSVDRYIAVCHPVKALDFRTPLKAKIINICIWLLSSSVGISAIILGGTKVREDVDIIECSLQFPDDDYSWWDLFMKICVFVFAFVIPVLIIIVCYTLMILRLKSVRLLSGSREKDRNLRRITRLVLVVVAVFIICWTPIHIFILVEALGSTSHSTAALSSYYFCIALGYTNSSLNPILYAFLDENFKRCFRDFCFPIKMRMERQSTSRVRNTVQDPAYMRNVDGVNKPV
Mu-type opioid receptor, sequence (P33535 whole entry): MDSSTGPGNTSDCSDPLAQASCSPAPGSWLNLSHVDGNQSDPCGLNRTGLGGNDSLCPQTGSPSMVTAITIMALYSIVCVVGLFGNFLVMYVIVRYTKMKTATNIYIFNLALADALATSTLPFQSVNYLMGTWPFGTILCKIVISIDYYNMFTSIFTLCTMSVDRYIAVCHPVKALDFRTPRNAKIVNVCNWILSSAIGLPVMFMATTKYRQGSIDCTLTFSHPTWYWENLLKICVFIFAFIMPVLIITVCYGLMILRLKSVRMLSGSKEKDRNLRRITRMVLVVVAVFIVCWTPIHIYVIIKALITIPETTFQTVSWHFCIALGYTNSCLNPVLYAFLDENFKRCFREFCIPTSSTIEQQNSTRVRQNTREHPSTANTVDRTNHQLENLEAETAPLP
Mu-type opioid receptor (Homo sapiens), sequence (P35372 whole entry): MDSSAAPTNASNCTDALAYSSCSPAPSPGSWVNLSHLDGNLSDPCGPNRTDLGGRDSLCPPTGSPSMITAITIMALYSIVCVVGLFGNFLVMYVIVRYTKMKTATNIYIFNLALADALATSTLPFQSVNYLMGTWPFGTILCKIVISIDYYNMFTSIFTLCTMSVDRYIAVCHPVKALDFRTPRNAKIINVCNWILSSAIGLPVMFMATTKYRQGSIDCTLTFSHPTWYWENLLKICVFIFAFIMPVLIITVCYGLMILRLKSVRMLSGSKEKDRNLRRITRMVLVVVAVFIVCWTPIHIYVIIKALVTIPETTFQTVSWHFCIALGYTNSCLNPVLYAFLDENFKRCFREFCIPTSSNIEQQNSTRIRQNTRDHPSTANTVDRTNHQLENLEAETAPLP
Delta-type opioid receptor, sequence (P33533 whole entry): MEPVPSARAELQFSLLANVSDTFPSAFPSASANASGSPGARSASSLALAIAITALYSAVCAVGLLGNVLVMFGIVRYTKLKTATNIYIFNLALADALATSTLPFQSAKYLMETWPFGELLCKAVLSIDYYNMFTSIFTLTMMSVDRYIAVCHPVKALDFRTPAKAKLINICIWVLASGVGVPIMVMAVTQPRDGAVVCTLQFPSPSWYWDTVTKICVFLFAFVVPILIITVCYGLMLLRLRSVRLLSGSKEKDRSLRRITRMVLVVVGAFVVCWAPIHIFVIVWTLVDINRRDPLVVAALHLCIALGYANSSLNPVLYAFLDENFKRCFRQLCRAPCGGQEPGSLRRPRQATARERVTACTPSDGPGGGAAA

Row | SMILES | Ki [1] | Ki [2] | Ki [3] | other results
1 | Cc1cccc(C)c1N(Cc1ccccc1)C(=O)CCN1CC[C@@]2(C)c3cc(O)ccc3C[C@@H]1[C@@H]2C | 0.4 µM | > 5 µM | > 3 µM | 
2 | Cc1cccc(C)c1NC(=O)CCN1CC[C@@]2(C)c3cc(O)ccc3C[C@@H]1[C@@H]2C | 0.0074 µM | 0.277 µM | 0.252 µM | Activity [4]: Active; Activity [5]: inactive; Activity [6]: inactive; inhibition [7]: inactive; Activity [8]: inactive; Activity [9]: 30 cm
3 | C[C@H]1[C@H]2Cc3ccc(O)cc3[C@]1(C)CCN2CCC(=O)Nc1ccccc1 |  |  |  | Activity [4]: Active; Activity [6]: inactive; Activity [10]: Toxic
4 | Cc1ccc(NC(=O)CCN2CC[C@@]3(C)c4cc(O)ccc4C[C@@H]2[C@@H]3C)c(C)c1 | 0.0208 µM | 0.474 µM | 0.34 µM | Activity [4]: Active; Activity [6]: inactive; inhibition [7]: inactive; Activity [8]: inactive; Activity [9]: 30 cm
5 | C[C@H]1[C@H]2Cc3ccc(O)cc3[C@]1(C)CCN2CCN(Cc1ccccc1)c1ccccc1 | 0.244 µM | > 1 µM | > 3 µM | 
6 | Cc1cc(C)c(NC(=O)CCN2CC[C@@]3(C)c4cc(O)ccc4C[C@@H]2[C@@H]3C)c(C)c1 | 0.0437 µM | > 2 µM | 0.313 µM | inhibition [7]: inactive
7 | Cc1ccc(C)c(NC(=O)CCN2CC[C@@]3(C)c4cc(O)ccc4C[C@@H]2[C@@H]3C)c1 | 0.0079 µM | 0.478 µM | 0.48 µM | Activity [5]: inactive; Activity [11]: Active; Activity [8]: inactive; Activity [9]: 30 cm; inhibition [12]: 50%
8 | Cc1ccc(NCCN2CC[C@@]3(C)c4cc(O)ccc4C[C@@H]2[C@@H]3C)c(C)c1 | 0.129 µM | > 5 µM | > 1 µM | 
9 | C[C@H]1[C@H]2Cc3ccc(O)cc3[C@]1(C)CCN2CCC(=O)N(Cc1ccccc1)c1ccccc1 | 0.606 µM | > 5 µM | > 5 µM | 
10 | Cc1cc(C)c(N(Cc2ccccc2)C(=O)CCN2CC[C@@]3(C)c4cc(O)ccc4C[C@@H]2[C@@H]3C)c(C)c1 | 0.504 µM | > 5 µM | 0.444 µM | 
11 | CN1CC[C@]23c4c5ccc(O)c4O[C@H]2[C@@H](O)C=C[C@H]3[C@H]1C5 |  |  |  | Activity [13]: Dose-dependent effect
12 | CCc1cccc(C)c1NC(=O)CCN1CC[C@@]2(C)c3cc(O)ccc3C[C@@H]1[C@@H]2C | 0.0149 µM | 0.198 µM | 0.32 µM | Activity [4]: Active; Activity [6]: inactive; inhibition [7]: inactive; Activity [8]: inactive; Activity [9]: 30 cm
13 | Cc1ccc(C)c(NCCN2CC[C@@]3(C)c4cc(O)ccc4C[C@@H]2[C@@H]3C)c1 | 0.182 µM | > 5 µM | > 2 µM | 
14 | Cc1ccc(N(Cc2ccccc2)C(=O)CCN2CC[C@@]3(C)c4cc(O)ccc4C[C@@H]2[C@@H]3C)c(C)c1 | 0.165 µM | > 5 µM | > 2 µM | 
15 | CCc1cccc(C)c1N(Cc1ccccc1)C(=O)CCN1CC[C@@]2(C)c3cc(O)ccc3C[C@@H]1[C@@H]2C | 1.54 µM | > 5 µM | 0.151 µM | 
16 | Oc1ccc2c3c1O[C@H]1c4[nH]c5ccccc5c4C[C@@]4(O)[C@@H](C2)N(CC2CC2)CC[C@]314 [NALTRINDOLE] |  | 0.00083 µM |  | 
